From ChEMBL document CHEMBL1155146, “Diphenyl furans and aza analogs: effects of structural modification on in vitro activity, DNA binding, and accumulation and distribution in trypanosomes” (Antimicrob Agents Chemother, 2007) come the findings set out here.

SMILES strings stand for the structures.

Data set [1] relates to Trypanosoma brucei rhodesiense. The data set is described as follows: Antitrypanosomal activity against Trypanosoma brucei rhodesiense STIB900 after 72 hrs. Type of data set: functional, organism-based. The settings on record: STIB900, 72 h.
The nature of data set [2]: Binding affinity to poly(dA).poly(dT) assessed as increase in melting temperature. The procedure, abridged:
(§1)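 UV thermal melting in MES buffer (0.01 M MES, 0.1 M NaCl, 0.001 M EDTA, pH 6.2), heated at 0.5°C/min. Oligomer duplex at 1 x 10^-6 M duplex with 1:1 compound:duplex. Poly(dA)·poly(dT) at 5 x 10^-5 M base pairs with 0.6 compound:bp. Tm taken from the first-derivative maximum of absorbance vs temperature. ΔTm = Tm(complex) − Tm(DNA).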

Data set [3] relates to Trypanosoma brucei brucei. The data set can be described thus: Drug level in Trypanosoma brucei brucei S427 at 7.5 uM after 8 hrs. Type of data set: ADME, organism-based. In outline: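 About 10^6 trypanosomes incubated with 7.5 µM diamidine for 1 to 8 h. Intracellular concentration measured by HPLC (fluorescence detection at excitation/emission maxima, formate buffer/acetonitrile gradient, reversed-phase column) or LC/MS. Reported as mean ± standard error.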

Data set [4] can be described thus: Binding affinity at d(CGCGAATTCGCG) synthetic oligomer duplex assessed as increase in melting temperature. The procedure, abridged: as §1
The subject of data set [5] is Trypanosoma brucei brucei. The data set is described as follows: Antitrypanosomal activity against Trypanosoma brucei brucei S427 after 72 hrs. Type of data set: functional, organism-based. As to conditions: S427, 72 h.
The subject of data set [6] is Trypanosoma brucei brucei. The data set can be described thus: Drug level in Trypanosoma brucei brucei S427 at 7.5 uM after 24 hrs. In kind it is ADME, organism-based.

For the molecule `N=C(NC1CCCCC1)c1ccc(-c2ccc(-c3ccc(C(=N)NC4CCCCC4)cc3)o2)cc1`, the half-inhibitory concentration (IC50) is 0.068 µM in data set [1] and 0.121 µM in data set [5]. The ΔTm in data set [2] turned out to be 27 °C; in data set [4], 16.8 °C. The Drug uptake in data set [3] amounted to 30 mM.

In the case of `N=C(NC1CCCC1)c1ccc(-c2ccc(-c3ccc(C(=N)NC4CCCC4)cc3)o2)cc1`, the IC50 in data set [1] turned out to be 0.06 µM; in data set [5] it was 0.1 µM. The figures for the ΔTm in data set [2] and in data set [4] were 27 °C and 16 °C, respectively. This molecule returned a Drug uptake in data set [3] of 30 mM.

Take `N=C(N)c1ccc(-c2ccc(-c3ccc(C(=N)N)cc3O)o2)nc1`: the IC50 in data set [1] and in data set [5] was 0.032 µM in each case. The ΔTm is 16.4 °C in data set [2] and 10.4 °C in data set [4].

As to `c1cc(-c2ccc(-c3ccc(C4=NCCCN4)cc3)o2)ccc1C1=NCCCN1`, the values for the IC50 in data set [1] and in data set [5] were 0.033 µM and 0.26 µM, respectively. Further, the shift in melting temperature (ΔTm) in data set [2] is 27 °C; in data set [4] it was 15.1 °C.

For the molecule `N=C(N)c1ccc(-c2ccc(-c3ccc(C(=N)N)cn3)o2)cc1`, the ΔTm in data set [2] was 20 °C; in data set [4], 11.2 °C. For the same molecule, the Drug uptake in data set [3] was determined as 1 mM; in data set [6], 3 mM. This molecule also registered an IC50 in data set [5] of 0.0034 µM.

With `c1cc(-c2ccc(-c3ccc(C4=NCCN4)cc3)o2)ccc1C1=NCCN1`, the IC50 in data set [1] is 0.245 µM; in data set [5], 0.251 µM. In addition, the ΔTm in data set [2] is 19.3 °C; in data set [4], 11 °C.

Take `N=C(N)c1ccc(-c2ccc(-c3ccc(C(=N)N)cc3F)o2)c(F)c1`: the values for the IC50 in data set [1] and in data set [5] were 0.008 µM and 0.0148 µM, respectively. Further, the ΔTm worked out at 15.2 °C in data set [2] and 8.2 °C in data set [4].

Turning to `Cc1cc(C(=N)N)ccc1-c1ccc(-c2ccc(C(=N)N)cn2)o1`, the half-maximal inhibitory concentration (IC50) in data set [1] amounted to 0.0097 µM; in data set [5], 0.01 µM. Also, the ΔTm is 16.7 °C in data set [2] and 10.6 °C in data set [4].

For the molecule `N=C(N)c1ccc(-c2ccc(-c3ccc(C(=N)N)cc3)o2)cc1` [FURAMIDINE], the values for the ΔTm in data set [2] and in data set [4] were 26.2 °C and 8.9 °C, respectively. The Drug uptake in data set [3] stood at 4.5 mM; in data set [6], 12 mM. In data set [5], the IC50 was 0.007 µM.

Turning to `N=C(N)c1ccc(-c2ccc(-c3ccc(C(=N)N)cn3)o2)nc1`, the IC50 turned out to be 0.019 µM in data set [1] and 0.013 µM in data set [5]. Moreover, the ΔTm was determined as 16 °C in data set [2] and 8.4 °C in data set [4].

In the case of `N=C(N)c1ccc(Cc2ccc(-c3ccc(C(=N)N)cn3)o2)cc1`, the IC50 in data set [1] is 0.147 µM; in data set [5], 0.314 µM. For the same molecule, the ΔTm in data set [2] worked out at 3.1 °C; in data set [4], 0.4 °C.

With `N=C(N)c1ccc(-c2coc(-c3ccc(C(=N)N)cc3)c2)cc1`, the IC50 in data set [1] was 0.0017 µM; in data set [5], 0.0021 µM. Further, the ΔTm was 17.1 °C in data set [2] and 10.4 °C in data set [4]. In data set [3], this molecule showed a Drug uptake of 30 mM.

Take `N=C(N)c1ccc(-c2ccc(-c3ccc(C(=N)N)nc3)o2)cc1`: the IC50 came out at 0.0021 µM in data set [1] and 0.0033 µM in data set [5]. The figures for the shift in melting temperature (ΔTm) in data set [2] and in data set [4] were 23.3 °C and 10.4 °C, respectively. In data set [3], this molecule yielded a Drug uptake of 9.3 mM.
